Key:
Settings in all cases: in vivo
[1] = Drug excretion in urine of female cynomolgus monkey treated with [14C]sunitinib at 6 mg/kg, po administered as single dose by liquid scintillation counting; assay type: ADME, organism-based, Macaca fascicularis; design: dose 6 mg/kg, dosed compound name [14C]Sunitinib, route oral
Procedure, shortened: (§1)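 Cynomolgus monkeys given one oral gavage dose of [14C]sunitinib L-malate, 6 mg/kg (37 µCi/kg). Urine collected at 0-4, 4-8 and 8-24 h, feces at 0-8 and 8-24 h, then both daily to 14 days; samples stored at -80 °C. Duplicate urine aliquots counted by liquid scintillation; homogenized feces combusted before counting.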

[2] = Drug excretion in urine of human treated with [14C]sunitinib at 50 mg, po administered as single dose by liquid scintillation counting
[3] = Drug excretion in feces of female cynomolgus monkey treated with [14C]sunitinib at 6 mg/kg, po administered as single dose by liquid scintillation counting; assay type: ADME, organism-based, Macaca fascicularis; design: dose 6 mg/kg, dosed compound name [14C]Sunitinib, route oral; procedure, shortened: as §1
[4] = Drug excretion in feces of male cynomolgus monkey treated with [14C]sunitinib at 6 mg/kg, po administered as single dose by liquid scintillation counting; assay type: ADME, organism-based, Macaca fascicularis; design: dose 6 mg/kg, dosed compound name [14C]Sunitinib, route oral; procedure, shortened: as §1
[5] = Drug excretion in urine of female Sprague-Dawley rat treated with [14C]sunitinib at 15 mg/kg, po administered as single dose by liquid scintillation counting; assay type: ADME, organism-based; design: dose 15 mg/kg, dosed compound name [14C]Sunitinib, route oral
Procedure, shortened: (§2)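 Female and male rats given one oral gavage dose, 15 mg/kg free base equivalents (50 µCi/kg). Urine and feces collected on dry ice, protected from light, over 0-4, 4-8 and 8-24 h, then daily to 72 h. Urine aliquots counted by liquid scintillation; homogenized feces combusted in oxygen before counting. Counts 5 min, external quench correction.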

[6] = Drug excretion in urine of male cynomolgus monkey treated with [14C]sunitinib at 6 mg/kg, po administered as single dose by liquid scintillation counting; assay type: ADME, organism-based, Macaca fascicularis; design: dose 6 mg/kg, dosed compound name [14C]Sunitinib, route oral; procedure, shortened: as §1
[7] = Drug excretion in urine of female Sprague-Dawley rat treated with [14C]sunitinib at 5 mg/kg, iv administered as single dose by liquid scintillation counting; assay type: ADME, organism-based; design: dose 5 mg/kg, dosed compound name [14C]Sunitinib, route intravenous
Procedure, shortened: (§3)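 Five female rats given a single tail-vein bolus of [14C]sunitinib L-malate, 5 mg/kg free base equivalents (50 µCi/kg). Urine and feces collected over 0-72 h into dry-ice cooled containers. Urine counted directly by liquid scintillation; feces homogenized and combusted in oxygen before counting. Expired air also monitored.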

[8] = Drug excretion in urine of male Sprague-Dawley rat treated with [14C]sunitinib at 15 mg/kg, po administered as single dose by liquid scintillation counting; assay type: ADME, organism-based; design: dose 15 mg/kg, dosed compound name [14C]Sunitinib, route oral; procedure, shortened: as §2
[9] = Drug excretion in feces of human treated with [14C]sunitinib at 50 mg, po administered as single dose by liquid scintillation counting
[10] = Drug excretion in feces of female Sprague-Dawley rat treated with [14C]sunitinib at 5 mg/kg, iv administered as single dose by liquid scintillation counting; assay type: ADME, organism-based; design: dose 5 mg/kg, dosed compound name [14C]Sunitinib, route intravenous; procedure, shortened: as §3
[11] = Drug excretion in feces of female Sprague-Dawley rat treated with [14C]sunitinib at 15 mg/kg, po administered as single dose by liquid scintillation counting; assay type: ADME, organism-based; design: dose 15 mg/kg, dosed compound name [14C]Sunitinib, route oral; procedure, shortened: as §2

**Q.** Which Compound recovery [1] does the source give for `CC[N+]([O-])(CC)CCNC(=O)c1c(C)[nH]c(/C=C2\C(=O)Nc3ccc(F)cc32)c1C` here?
**A.** 0.2%

**Q.** What about the Compound recovery [2] of the same compound?
**A.** metabolite_not_detected

**Q.** What about the Compound recovery [3] of the same compound?
**A.** 2.6%

**Q.** And the Compound recovery [4]?
**A.** 3.2%

**Q.** And the Compound recovery [5]?
**A.** 1.5%

**Q.** And the Compound recovery [6]?
**A.** < 0.1%

**Q.** And the Compound recovery [7]?
**A.** 0.7%

**Q.** What about the Compound recovery [8] of the same compound?
**A.** 0.3%

**Q.** Which Compound recovery [9] does the source give for `Cc1[nH]c(/C=C2\C(=O)Nc3ccc(F)cc32)c(C)c1C(=O)NCC(=O)O` here?
**A.** metabolite_not_detected

**Q.** And the Compound recovery [3]?
**A.** 6.2%

**Q.** And the Compound recovery [4]?
**A.** 6.3%

**Q.** For `CCNCC(O)NC(=O)c1c(C)[nH]c(/C=C2\C(=O)Nc3ccc(F)cc32)c1C` (centres undefined), which Compound recovery [9] is on record?
**A.** metabolite_not_detected

**Q.** What about the Compound recovery [3] of the same compound?
**A.** 0.8%

**Q.** What about the Compound recovery [4] of the same compound?
**A.** 1%

**Q.** With `Cc1[nH]c(/C=C2\C(=O)Nc3ccc(F)cc32)c(C)c1C(=O)NCCN` as the compound, how does the Compound recovery [9] read?
**A.** metabolite_not_detected

**Q.** What about the Compound recovery [3] of the same compound?
**A.** 0.8%

**Q.** And the Compound recovery [10]?
**A.** 1.1%

**Q.** What about the Compound recovery [4] of the same compound?
**A.** 1%

**Q.** And the Compound recovery [11]?
**A.** 1.7%
